Measurements published in PMC3611965 (Nuclear medicine and biology, 2012).
“And” between values parts separate entries of the source, which are not always exact repeats. Identical values can stand only once.

How the values were obtained:
[1] = rats; ref [20],[21]; cited from earlier work
[2] = target: T1, FAAH (Rattus norvegicus, UniProt P97612); details: cited from earlier work
T1 sequence (P97612 1-579): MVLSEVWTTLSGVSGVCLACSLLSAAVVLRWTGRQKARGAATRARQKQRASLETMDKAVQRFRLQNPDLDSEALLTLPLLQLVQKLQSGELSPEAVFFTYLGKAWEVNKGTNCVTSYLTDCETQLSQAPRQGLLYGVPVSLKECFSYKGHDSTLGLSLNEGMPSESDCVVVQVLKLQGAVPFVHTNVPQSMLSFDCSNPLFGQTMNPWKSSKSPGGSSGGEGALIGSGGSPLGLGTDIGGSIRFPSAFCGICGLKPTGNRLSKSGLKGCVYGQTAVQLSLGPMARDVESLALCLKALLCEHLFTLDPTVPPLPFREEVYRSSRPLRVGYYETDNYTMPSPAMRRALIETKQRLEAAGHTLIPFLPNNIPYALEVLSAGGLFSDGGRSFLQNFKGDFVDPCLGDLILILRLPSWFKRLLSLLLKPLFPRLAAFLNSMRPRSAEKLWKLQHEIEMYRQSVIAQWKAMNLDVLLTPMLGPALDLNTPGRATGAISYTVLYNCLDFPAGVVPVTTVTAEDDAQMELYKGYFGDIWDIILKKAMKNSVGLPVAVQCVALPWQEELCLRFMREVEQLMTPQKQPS

[3] = test system: FAAH relative to other serine hydrolases; details: competitive ABPP; ref [20],[21]; cited from earlier work
[4] = log P7.4 measurement; format: physicochemical; details: n-octanol/DPBS pH 7.4; measured in quadruplicate
In short: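 18F-labelled test compound (15–30 μCi) was partitioned between presaturated n-octanol and DPBS (0.1 M, pH 7.4) by vortexing 60 s and centrifuging at 4000 rpm for 2 min. The octanol phase was washed with fresh DPBS three times, then re-partitioned against fresh DPBS in four successive sets. Triplicate aliquots of each phase were gamma-counted. LogP7.4 = log[(octanol counts×20)/DPBS counts].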

[5] = target: T1, FAAH; assay: brain biodistribution of [18F]PF-9811 in rats, baseline and blocked; format: in vivo; details: for SUV±standard deviation, Bone: N=2; for SUV±standard deviation, Blood / SUV±standard deviation, Brain stem / SUV±standard deviation, Cerebellum / SUV±standard deviation, Cortex / SUV±standard deviation, Hippocampus / SUV±standard deviation, Hypothalamus / SUV±standard deviation, Liver / SUV±standard deviation, Rest of brain / SUV±standard deviation, Striatum / SUV±standard deviation, Thalamus: N=4
[6] = target: T1, FAAH; assay: dynamic PET imaging in rats, baseline and blocked; format: in vivo
In short: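 Male Sprague–Dawley rats (345±28 g) with jugular vein cannulas, held under ~2% isoflurane/O2 with respiration kept at 45–65 breaths/min and heat-lamp warming. The 18F-labelled test compound was given IV via tail vein (1.5462±0.4130 mCi) and brain scanned dynamically for 90 min in 16 frames. Blocked rats received an FAAH inhibitor 1 mg/kg p.o. 1 h before. Blood and plasma were sampled at 1–90 min. Images were atlas-registered for TACs and SUV.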

[7] = 10 min, blocked: 4 1 mg/kg oral 1 h prior
[8] = 10 min post injection, baseline
[9] = 60 min, blocked: 4 1 mg/kg oral 1 h prior
[10] = 60 min post injection, baseline
[11] = 90 min, blocked: 4 1 mg/kg oral 1 h prior
[12] = 90 min, pretreatment with 4 1 mg/kg p.o.
[13] = 90 min post injection, baseline
[14] = biodistribution 90 min, baseline vs blocking

O=C(Nc1cccnn1)N1CCC(=Cc2cccc(Oc3ccc(C(F)(F)F)cn3)c2)CC1 [compound 4]
oral bioavailability [1]: 88% | FAAH inhibition at blocking dose ([2]; p.o. 1.0 mg/kg, ref [20]): fully inhibit | duration of sustained inhibition of brain FAAH activity, maximal elevations of brain AEA and efficacy in rat models of acute inflammatory pain ([2]; single oral administration 1 mg/kg, ref [15],[20]): at least 24 h | selectivity for FAAH relative to other serine hydrolases [3]: exquisite selectivity

O=C(Nc1cccnn1)N1CCC(=Cc2cccc(Oc3ccc(OCC[18F])cn3)c2)CC1 [[^18F]PF-9811]
logP7.4 [4]: 3.14±0.02 and 3.14 | SUV±standard deviation, Bone [5, 7]: 0.332±0.010 SUV | SUV±standard deviation, Blood [5, 7]: 1.031±0.069 SUV | SUV±standard deviation, Brain stem [5, 7]: 0.313±0.011 SUV | SUV±standard deviation, Cerebellum [5, 7]: 0.291±0.008 SUV | SUV±standard deviation, Cortex [5, 7]: 0.265±0.014 SUV | SUV±standard deviation, Hippocampus [5, 7]: 0.282±0.014 SUV | SUV±standard deviation, Hypothalamus [5, 7]: 0.351±0.024 SUV | SUV±standard deviation, Liver [5, 7]: 7.725±0.701 SUV | SUV±standard deviation, Rest of brain [5, 7]: 0.294±0.018 SUV | SUV±standard deviation, Striatum [5, 7]: 0.309±0.028 SUV | SUV±standard deviation, Thalamus [5, 7]: 0.304±0.020 SUV | SUV±standard deviation, Bone [5, 8]: 0.180±0.001 SUV | SUV±standard deviation, Blood [5, 8]: 0.224±0.070 SUV | SUV±standard deviation, Brain stem [5, 8]: 0.319±0.029 SUV | SUV±standard deviation, Cerebellum [5, 8]: 0.666±0.017 SUV | SUV±standard deviation, Cortex [5, 8]: 0.596±0.030 SUV | SUV±standard deviation, Hippocampus [5, 8]: 0.579±0.018 SUV | SUV±standard deviation, Hypothalamus [5, 8]: 0.410±0.027 SUV | SUV±standard deviation, Liver [5, 8]: 14.179±3.336 SUV | SUV±standard deviation, Rest of brain [5, 8]: 0.471±0.038 SUV | SUV±standard deviation, Striatum [5, 8]: 0.427±0.021 SUV | SUV±standard deviation, Thalamus [5, 8]: 0.382±0.051 SUV | SUV±standard deviation, Bone [5, 9]: 0.391±0.088 SUV | SUV±standard deviation, Blood [5, 9]: 0.747±0.191 SUV | SUV±standard deviation, Brain stem [5, 9]: 0.264± 0.076 SUV | SUV±standard deviation, Cerebellum [5, 9]: 0.248± 0.076 SUV | SUV±standard deviation, Cortex [5, 9]: 0.219±0.068 SUV | SUV±standard deviation, Hippocampus [5, 9]: 0.233±0.076 SUV | SUV±standard deviation, Hypothalamus [5, 9]: 0.260± 0.088 SUV | SUV±standard deviation, Liver [5, 9]: 4.488±1.343 SUV | SUV±standard deviation, Rest of brain [5, 9]: 0.239±0.071 SUV | SUV±standard deviation, Striatum [5, 9]: 0.255±0.082 SUV | SUV±standard deviation, Thalamus [5, 9]: 0.251±0.074 SUV | SUV±standard deviation, Bone [5, 10]: 0.133±0.058 SUV | SUV±standard deviation, Blood [5, 10]: 0.063±0.012 SUV | SUV±standard deviation, Brain stem [5, 10]: 0.331±0.041 SUV | SUV±standard deviation, Cerebellum [5, 10]: 0.751±0.094 SUV | SUV±standard deviation, Cortex [5, 10]: 0.674±0.109 SUV | SUV±standard deviation, Hippocampus [5, 10]: 0.673±0.118 SUV | SUV±standard deviation, Hypothalamus [5, 10]: 0.426± 0.045 SUV | SUV±standard deviation, Liver [5, 10]: 17.346±4.789 SUV | SUV±standard deviation, Rest of brain [5, 10]: 0.555±0.081 SUV | SUV±standard deviation, Striatum [5, 10]: 0.441±0.073 SUV | SUV±standard deviation, Thalamus [5, 10]: 0.374±0.045 SUV | SUV±standard deviation, Bone [5, 11]: 0.472±0.133 SUV | SUV±standard deviation, Blood [5, 11]: 0.703±0.117 SUV | SUV±standard deviation, Brain stem [5, 11]: 0.246± 0.050 SUV | SUV±standard deviation, Cerebellum [5, 11]: 0.249± 0.065 SUV | SUV±standard deviation, Cortex [5, 11]: 0.216±0.055 SUV | SUV±standard deviation, Hippocampus [5, 11]: 0.234±0.061 SUV | SUV±standard deviation, Hypothalamus [5, 11]: 0.257±0.079 SUV | SUV±standard deviation, Liver [5, 11]: 4.165±0.664 SUV | SUV±standard deviation, Rest of brain [5, 11]: 0.231±0.055 SUV | SUV±standard deviation, Striatum [5, 11]: 0.240±0.065 SUV | SUV±standard deviation, Thalamus [5, 11]: 0.238±0.058 SUV | increase in signal in the blood on blocking [5, 12]: 12 fold | reduction of signal in the liver on blocking [5, 12]: 74% | SUV±standard deviation, Bone [5, 13]: 0.159±0.001 SUV | SUV±standard deviation, Blood [5, 13]: 0.061±0.009 SUV | SUV±standard deviation, Brain stem [5, 13]: 0.391± 0.040 SUV | SUV±standard deviation, Cerebellum [5, 13]: 0.857±0.144 SUV | SUV±standard deviation, Cortex [5, 13]: 0.789±0.096 SUV | SUV±standard deviation, Hippocampus [5, 13]: 0.770±0.126 SUV | SUV±standard deviation, Hypothalamus [5, 13]: 0.545±0.126 SUV | SUV±standard deviation, Liver [5, 13]: 16.116±4.670 SUV | SUV±standard deviation, Rest of brain [5, 13]: 0.612±0.088 SUV | SUV±standard deviation, Striatum [5, 13]: 0.573±0.081 SUV | SUV±standard deviation, Thalamus [5, 13]: 0.544± 0.063 SUV | specific to non-specific binding ratio, cerebellum [5, 14]: 2.4 | specific to non-specific binding ratio, cortex [5, 14]: 2.6 | specific to non-specific binding ratio, hippocampus [5, 14]: 2.3 | uptake in rat brain (SUV) ([5]; biodistribution, 90 min, baseline): ~0.8 SUV | defluorination (as determined by bone uptake) ([5]; rats): minimal | decreased uptake in blocking experiments, hippocampus ([6]; PET, end of 90 min, 4 1 mg/kg p.o. 1 h prior): ~40% | PET uptake (SUV), hippocampus and cortex ([6]; baseline, 90 min): ~0.8 SUV
